Screening results deposited in PubChem by several laboratories.
HIF activator: HIF pathway transcriptional activation | U2OS HRE-luciferase reporter, luminescence; normalized: DMSO 0%, desferrioxamine 100% | activation, % at 7.5 µM (by protocol) | actives 0.32% (n = 300,000) | AID 1910;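 active = mean activation of at least 10% of the iron chelator positive control signal, with at least half of replicates also reaching 10%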
T cruzi repl: T. cruzi replication inhibition; T. cruzi beta-gal in NIH3T3, luminescence, 90 h; inhibition, % (concentration not given with the values); actives 1.4% (n = 300,000); AID 1885;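 active = mean inhibition across valid replicates above about 55%, limit read from the data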;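 also: signal also drops with host cell toxicity which is not excluded here; 0% = plate median of DMSO wells and 100% = zero luminescence signal; higher percent means less beta-gal luminescence so fewer parasites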
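Assay system: NIH/3T3 host cells with β-galactosidase reporter T. cruzi; input: 5,000 host fibroblasts per well; compound: single 50 nL compound addition per well in DMSO; timing: ≥90 h infection period, 3 h prior cell attachment; measured by: GalScreen β-gal luminescence, detergent lysis, 60 min; evaluation: percent inhibition of parasite-derived β-gal signal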
NRP1-CendR mod: alters CendR peptide binding to human NRP-1 | actives 0.85% (n = 360,000) | O14786 | AID 602438 | inhibition, % at 25 µM | FAM-RPARPAR peptide binding to NRP-1, fluorescence polarization;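 active = inhibition or corrected inhibition above about 18%, plus a signal ratio from 0.5 to 1.5, limit read from the data, passing the limit was not always enough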
Target sequence (O14786 whole entry, looked up): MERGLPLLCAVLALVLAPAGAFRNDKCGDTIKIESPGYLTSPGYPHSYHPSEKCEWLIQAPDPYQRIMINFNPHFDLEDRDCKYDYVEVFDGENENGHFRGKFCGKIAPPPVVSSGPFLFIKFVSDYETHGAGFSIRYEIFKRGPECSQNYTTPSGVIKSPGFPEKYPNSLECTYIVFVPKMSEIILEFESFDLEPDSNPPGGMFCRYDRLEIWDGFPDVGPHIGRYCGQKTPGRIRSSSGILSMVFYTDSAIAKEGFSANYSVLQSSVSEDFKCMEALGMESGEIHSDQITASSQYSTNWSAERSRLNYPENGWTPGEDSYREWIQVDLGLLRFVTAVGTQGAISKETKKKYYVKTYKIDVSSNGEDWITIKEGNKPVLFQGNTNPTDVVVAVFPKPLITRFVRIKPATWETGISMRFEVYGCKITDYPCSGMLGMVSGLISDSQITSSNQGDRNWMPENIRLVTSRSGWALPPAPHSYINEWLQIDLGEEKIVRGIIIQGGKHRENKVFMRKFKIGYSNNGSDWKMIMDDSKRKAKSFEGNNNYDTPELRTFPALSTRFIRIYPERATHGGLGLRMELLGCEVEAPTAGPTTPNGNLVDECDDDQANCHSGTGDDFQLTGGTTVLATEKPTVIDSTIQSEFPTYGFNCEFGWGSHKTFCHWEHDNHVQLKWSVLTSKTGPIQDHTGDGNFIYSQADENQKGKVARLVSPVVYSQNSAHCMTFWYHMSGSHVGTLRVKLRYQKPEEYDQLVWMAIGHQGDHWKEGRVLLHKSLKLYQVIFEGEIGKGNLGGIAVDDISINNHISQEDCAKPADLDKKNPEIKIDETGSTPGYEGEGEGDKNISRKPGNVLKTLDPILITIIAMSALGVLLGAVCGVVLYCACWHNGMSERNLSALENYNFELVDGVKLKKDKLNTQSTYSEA
Yeast superoxide: yeast age-related superoxide inhibition as caloric restriction mimetic | superoxide response (% of plate mean), % at 10 µM | actives 0.18% (n = 330,000) | S. cerevisiae aged cells, superoxide DHE fluorescence; hits give low values;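 active = superoxide response under a set limit, about three screen SD below normal, cut at about 65% in these data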;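 also: yeast aged for seven days with compound at 30 °C before DHE staining; 100% = average MFI of all compound-treated wells on the plate with controls excluded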
AI-2 QS modul: modulators of Vibrio harveyi AI-2 quorum sensing system; Vibrio harveyi JMH597 AI-2 luminescence/OD600 ratio, 9 h; hits give low values; strain lacks LuxN and CqsS sensors; 0 = neutral-control median; activity change, % at 7.5 µM; actives 0.4% (n = 300,000); AID 2094; in the data active = activity change below about -75%, passing the limit was not always enough;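 also: luminescence divided by OD600 gain over 9 h not by final OD600 alone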
V-ATPase pH: regulators of yeast V-ATPase proton transport; AID 504577; actives 0.37% (n = 350,000); S. cerevisiae, pHLuorin cytosolic pH fluorescence; response, % at 10 µM; in the data active = response mostly above about 7.3%, no sharp cut-off; inactive = mostly below about 5.4%; also: actives read high
Numbers without * were called inactive; / = no result given; + = active, no number. Shown are actives, neighbours in structure and some others; about 3% of the full set was active somewhere.

SMILES | HIF activator | T cruzi repl | NRP1-CendR mod | Yeast superoxide | AI-2 QS modul | V-ATPase pH
CCOc1ccc(-n2c(-c3ccc(OC)cc3)c[n+]3c2CCCCC3)cc1 | 0 | 53 | 0 | 85 | 11 | 0
COc1ccc(-c2cc(NC(C)=O)c3ncc(-c4ccc(OC)c(OC)c4)n3c2)c(OC)c1 | / | / | -14 | / | / | /
Cn1nc(C(=O)NCc2cccc(F)c2)cc1C(=O)NCc1cccc(F)c1 | / | / | 5 | 107 | / | 1
Cn1c2ccccc2c(=O)c2c(=O)n(C3CCCCCC3)c(C3CCCCC3)nc21 | -1 | 18 | 10 | / | 10 | 0
O=S(=O)(c1ccc2ccccc2c1)N1CCC(c2nc(-c3ccncc3)no2)CC1 | 0 | 71* | -2 | 113 | 14 | 0
Cc1occc1C(=O)Nc1ccccc1C(=O)O | 0 | -3 | -1 | 126 | 18 | 5
O=C(NC1CCCC1)C(c1ccc(F)cc1)N(Cc1ccc(F)cc1)C(=O)c1ccn[nH]1 (centres undefined) | 1 | 14 | 8 | 94 | 14 | -2
N/C(=N\OC(=O)Cc1cccs1)c1ccccc1 | + | 7 | -12 | 101 | -25 | -4
CC1(OC(=O)CCc2ccccc2)C(=O)C=C2C=C(c3ccc(C#N)cc3)N(C3CCCC3)C=C2C1=O (centres undefined) | 0 | 4 | 30* | 108 | 34 | -2
CC(C)(C)c1ccccc1OCCN1CCCC1 | 0 | 60* | 0 | 129 | 27 | 2
COc1ccc(CN(CC(=O)NCCc2ccccc2)C(=O)CCC(=O)Nc2cc(C)ccn2)cc1 | 0 | 15 | 12 | 107 | 2 | -5
CNC(=S)NN(c1ccccc1)c1ccccc1 | 1 | -3 | 44* | 82 | 19 | 3
COc1cc(OC)cc(C(=O)NNC(=O)c2cc(=O)[nH]c3ccccc23)c1 | -1 | -4 | -1 | 107 | 5 | 3
Cc1ccc(/C=N/NC(=O)CSc2nnc(-c3ccc(Cl)cc3)n2-c2ccccc2)o1 | 0 | 0 | 43* | 106 | 30 | 0
COc1ccccc1Nc1nn2c(=O)c3ccc(C(=O)N4CCC(C)CC4)cc3nc2s1 | / | 46 | 25* | 105 | 55 | 0
C=CCn1c(C)nnc1SCC(=O)Nc1ccc2c(c1)OCCO2 | / | / | 7 | 104 | / | 3
COc1ccc(N2CCN(c3ccc(N4C(=O)CC(C)C4=O)cc3[N+](=O)[O-])CC2)cc1 (centres undefined) | 66* | 10 | 6 | 171 | 47 | -1
Cc1ccc(/C(N)=N/OC(=O)c2ccc(Cl)cc2Cl)cc1 | 1 | 0 | 52* | 105 | -1 | 3
C/C(CC(C)(C)C1CCCCC1)=N\NC(N)=S | 0 | 56* | -6 | 150 | 2 | 6
CCOC(=O)c1ccc(NC(=O)c2ccccc2)cc1 | 1 | 0 | 23* | 115 | 25 | 0
COCCN1C=C(C(=O)OC)C(c2ccccc2Cl)C(C(=O)OC)=C1 | 0 | 14 | 22* | 93 | 38 | 4
O=C(Nc1cccc(F)c1)N1CC=C(c2ccc(Cl)cc2)CC1 | -1 | 55* | -5 | 127 | 31 | 0
CC(NC(=O)c1cccc(Cn2cc([N+](=O)[O-])cn2)c1)c1ccc(C(C)(C)C)cc1 (centres undefined) | -1 | 55* | 5 | 128 | 5 | 2
CC(C)C(=O)N1CCC(n2nccc2NC(=O)CCOc2ccccc2)CC1 | 1 | 0 | 0 | 117 | 45 | -3
COc1ccccc1S(=O)(=O)N(C)C[C@H]1OCc2cnnn2CCCC(=O)N([C@@H](C)CO)C[C@@H]1C | / | / | 3 | / | / | -1
CCn1cc(C(=O)NCc2ccc3c(c2)OCO3)c(=O)c2cc(F)c(N3CCN(C)CC3)cc21 | 0 | 60* | -8 | 95 | 2 | 3
Cc1c(C(=O)NCc2ccc3c(c2)OCO3)oc2ccc(S(=O)(=O)N3CCC(C)CC3)cc12 | -2 | 56* | 2 | 116 | -1 | -1
